# Rows were chosen to be rich in hits. Some 3.1% of all compounds tested hit in one or more screens of this group.
# OX1R antag-1 – antagonists of human orexin 1 receptor (OX1R); OX1R-expressing cells, FRET antagonist read-out; inhibition, % at 6.6 µM; 1.8% of 330,000 active; AID 485270; in the data active = inhibition mostly above about 38%, no sharp cut-off; inactive = mostly below about 40%;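 note: 0% = agonist challenge alone and 100% = reference antagonist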
# GalR3 antagonist – blocks the human galanin receptor 3 | HEK293 GalR3-CNG cAMP membrane potential fluorescence; galR3 body fused to GalR1 C-terminus | inhibition, % at 3 µM | AID 651719 | 0.44% of 360,000 active | O60755;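 active = inhibition above the screen-wide average plus 3 SD, cut at about 13% in these data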;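 note: forskolin and galanin both at EC90 stimulate the cells; cAMP rise reported by CNG channel membrane potential dye signal; 0% = forskolin plus galanin with DMSO and 100% = forskolin alone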
# Target sequence (O60755 1-299 limits assumed): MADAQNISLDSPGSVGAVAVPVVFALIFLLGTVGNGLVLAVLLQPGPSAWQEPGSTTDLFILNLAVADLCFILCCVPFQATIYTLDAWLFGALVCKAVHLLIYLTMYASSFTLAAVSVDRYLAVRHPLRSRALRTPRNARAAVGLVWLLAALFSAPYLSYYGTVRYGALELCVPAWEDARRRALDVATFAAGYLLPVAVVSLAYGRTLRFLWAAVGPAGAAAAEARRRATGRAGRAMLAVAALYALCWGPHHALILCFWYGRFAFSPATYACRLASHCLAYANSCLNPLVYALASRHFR
# OX1R antag-2 – blocks the human orexin 1 receptor | CHO/OX1R cells, Fluo-8 calcium fluorescence, orexin A | O43613 | inhibition, % at 5 µM | 0.43% of 330,000 active;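 active = inhibition above its plate's threshold, mean inhibition of all tested compounds on the plate plus 3 SD, cut at about 37% in these data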;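 note: 0% = orexin A challenge wells and 100% = SB-334867-A antagonist wells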
# CHO parental Ca – counter-screen: ATP calcium response change in parental CHO cells. parental CHO-K1, ATP-induced calcium, Fluo-8 fluorescence. inhibition, % at 5.6 µM. 0.63% of 330,000 active;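 active = inhibition above that plate's mean sample inhibition plus 3 SD, cut at about 26% in these data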;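 note: 0% = ATP-challenged DMSO wells and 100% = DMSO wells without ATP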
#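 test system = CHO parental line | reagent = ATP stimulus | measured by = intracellular calcium via Fluo-8 no-wash fluorescent dye | control set = ATP and no-ATP DMSO wells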
# GPR7 antag – blocks human GPR7 receptor signaling; P48145; GPR7-expressing cells, fluorescence antagonist assay; inhibition, % at 4.4 µM; 1.1% of 290,000 active; AID 1861; in the data active = inhibition above about 16%, passing the limit was not always enough;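 note: cells stimulated with the agonist NPW; 0% = agonist with vehicle and 100% = vehicle without agonist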
# Target sequence (P48145 whole entry, looked up): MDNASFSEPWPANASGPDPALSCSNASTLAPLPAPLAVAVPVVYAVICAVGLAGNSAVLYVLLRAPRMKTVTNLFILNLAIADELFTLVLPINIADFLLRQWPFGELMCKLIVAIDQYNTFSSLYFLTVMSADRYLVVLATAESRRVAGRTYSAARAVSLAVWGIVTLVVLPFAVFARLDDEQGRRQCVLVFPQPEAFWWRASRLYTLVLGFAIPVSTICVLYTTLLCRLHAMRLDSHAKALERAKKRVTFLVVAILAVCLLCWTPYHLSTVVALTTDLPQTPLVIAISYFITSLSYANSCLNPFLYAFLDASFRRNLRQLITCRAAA
# An asterisk follows results filed as active; x = not tested or not shown.
SMILES,OX1R antag-1,GalR3 antagonist,OX1R antag-2,CHO parental Ca,GPR7 antag
CCCCn1c(N)c(N(CC(C)C)C(=O)CCNC(=O)c2ccccc2Cl)c(=O)[nH]c1=O,16,-3,-7,4,x
COc1cc(C2NC(=O)NC3=C2C(=O)OC3)cc(OC)c1OC (stereo not drawn),2,-7,1,6,-6
COCCn1nnnc1C(C(C)C)N(Cc1cccnc1)Cc1cc2cc(OC)ccc2[nH]c1=O (stereo not drawn),16,11,-19,-21,-15
COc1ccc(OC)c(Nc2cc3ccccc3c(=O)[nH]2)c1,68*,-9,-21,-11,x
O=C(NCc1ccccn1)[C@@H]1CCCN1C(=O)[C@@H]1CCCN1C(=O)c1cccs1,x,-6,x,x,x
CCc1nc2ccc(C(=O)Nc3ccc4c(c3)OCO4)cc2nc1CC,35*,-2,-23,-9,15
OC(c1ccc(-c2ccccc2)cc1)c1ncc(-c2ccccc2Cl)[nH]1 (stereo not drawn),x,-4,x,x,x
COc1ccc(CNc2nc(NCc3ccc(OC)c(OC)c3)n(C(=O)c3cccs3)n2)cc1OC,44*,-9,-1,6,4
CC1(c2ccc(OC(F)F)cc2)NC(=O)N(CC(=O)NC2CCCCC2)C1=O (stereo not drawn),2,-5,-9,-18,7
COCCN=C1N[C@@H](c2ccccc2)C(C(=O)OC)=C(C)N1Cc1ccccc1,18,-7,-5,-23,5
Cc1cccc(Nc2nc(-c3c(C)nc4ccccn34)cs2)c1,32,-4,70*,43*,23
CC(=O)c1ccc(NC(=O)c2ccc3nc(C)sc3c2)cc1,61*,-2,1,-12,-19
COc1ccc2c(c1)Cc1sc(NC(=O)c3cccs3)nc1-2,68*,-5,-5,-21,-7
Cc1ccc(S(=O)(=O)n2ccc3c(OCCOCCSCC(NC(=O)OC(C)(C)C)C(=O)O)cccc32)cc1 (stereo not drawn),17,-11,0,-2,12
Cc1cccn2c(=O)c3cc(C(=O)NC4CCCCC4)c(=N)n(CCN4CCOCC4)c3nc12,63*,-6,-14,-2,4
O=[N+]([O-])c1ccc(Oc2ncccn2)cc1,45*,-8,-6,-8,x
CC(C)CNC(=S)N1CCN(c2nc3ccccc3s2)CC1,14,-5,11,72*,-6
COCCNC(=O)C(c1ccc(C)cc1)N(Cc1ccco1)C(=O)CCC(=O)Nc1ccccn1 (stereo not drawn),56*,-7,3,-3,1
COC(=O)c1cc2c(c3c4cc(C#N)ccc4n(S(=O)(=O)c4ccc(C)cc4)c13)C(=O)N(C)C2,x,-6,x,x,x
CCOC(=O)CC1C(=O)NCCN1C(=O)c1c(Cl)cccc1Cl (stereo not drawn),-5,-8,3,4,5
O=C1c2ccc(-c3ccc4c(c3)C(=O)N(CCCO)C4=O)cc2C(=O)N1CCCO,59*,-2,-12,-2,7
Cc1ccc(-c2cc3c(nn2)-c2ccccc2C3=O)cc1,44*,2,-31,-18,-3
CCCCS(=O)(=O)N1CCCc2nc(-c3ccc(OC)cc3)ccc21,x,-8,x,x,x
Cc1ccc(CN(c2ccc(C(=O)Nc3ccc4c(c3)OCO4)cc2)S(C)(=O)=O)cc1,-1,-3,-13,-9,3
COCCCNC(=O)c1cc2c(=O)n3cc(C)ccc3nc2nc1NCC1CCCO1 (stereo not drawn),105*,x,-16,-13,-10
SMILES,OX1R antag-1,GalR3 antagonist,OX1R antag-2,CHO parental Ca,GPR7 antag
CCCCn1nnnc1C1(C)CCC(=O)N1CC1CCCCC1 (stereo not drawn),x,-3,x,x,x
O=[N+]([O-])c1c(Nc2ccccc2O)ccc2nonc12,59*,7,-20,2,-18
CC1(C)CC(=O)C=C(Nc2ccc([N+](=O)[O-])cc2)C1,29*,-9,-16,-8,-3
CC(=O)Nc1ccc(NC(=O)COC(=O)c2ccc([N+](=O)[O-])o2)cc1,37*,-3,-10,-7,x
COC(=O)C1=C(C)N(Cc2ccc(F)cc2)C(=S)NC1c1ccccc1 (stereo not drawn),x,-7,x,x,x
CC(C)C[C@H]1CN(CCCC[C@H]2CNC(=O)C(=O)N2CCc2ccccc2)C(=O)C(=O)N1CCc1ccccc1,x,-4,x,x,x
CCNc1ccc2noc3c2c1C(=O)c1ccccc1-3,123*,-17,103*,42*,-4
CCOC(=O)Cn1c(=N)n(CCOc2ccc3ccccc3c2)c2ccccc21,6,-10,-8,-4,21*
Nc1ccc2nc(-c3ccccc3)[nH]c2c1,11,0,-11,-1,-2
Cn1c(N)c(N=Cc2ccccc2)c(=O)n(C)c1=O,x,-5,x,x,x
COc1ccc(N(CC(=O)N2CCc3ccccc3C2)S(=O)(=O)c2c(C)nn(C)c2C)cc1,42*,2,-25,-18,-10
Cc1cn([C@@H](CCCCNC(=O)OC(C)(C)C)C(=O)NCCCCCCCCCCC(=O)N2CCN(C(=O)OC(C)(C)C)CC2)nn1,61*,x,36,61*,x
COc1cccc(C2C3=C(CC(C)(C)CC3=O)Nc3cc4c(cc32)OCO4)c1 (stereo not drawn),12,0,-37,-5,-9
O=C(c1ccc2c(c1)OCO2)N1CCC(Cc2ccccc2)CC1,11,6,-5,16,19*
CCc1c2c(nc3ccc(OC(=O)N4CCC(N5CCCCC5)CC4)cc13)-c1cc3c(c(=O)n1C2)COC(=O)[C@]3(O)CC,53*,x,-25,-5,x
Cc1ccc2nc(C3CCCN3Cc3nc(CCC(C)C)no3)[nH]c2c1 (stereo not drawn),19,-1,-37,-27,-13
COc1cc2cccc(OC)c(=O)c2c(O)c1OC,66*,-3,-8,0,-2
Cc1ccc(CC(=O)Nc2cccc([N+](=O)[O-])c2)cc1,9,-4,-14,-5,19*
O=C(CCl)NC1(C(=O)O)CCCC1,x,-4,x,x,x
CCOc1ccccc1C1C2=C(COC2=O)Nc2cc3c(cc21)OCO3 (stereo not drawn),1,4,-13,-15,16
Cc1cc(Br)ccc1NC(=O)CNC(=O)CN1C(=O)NC2(CCCCCC2)C1=O,38,-5,-12,-23,-4
CCOC(=O)c1ccc[n+](CC(=O)c2ccccc2)c1,29,2,-36,-7,0
Cc1nn(C(C)(C)C)c(OC(=O)c2ccc(Br)o2)c1Sc1ccccc1,38*,-7,-19,-24,4
O=c1[nH]c(NCCO)nc2c1C1(CCCCC1)Cc1ccccc1-2,10,-3,20,81*,-13
Cc1ccc(NC(=O)CSc2nc(N)cc(N)n2)cc1S(=O)(=O)N1CCOCC1,14,-4,-19,-3,20*
CC(CO)NS(=O)(=O)c1cccc(Cl)c1F (stereo not drawn),x,-7,x,x,x
N#CCC(=O)Nc1ccc(C(=O)OCC(=O)c2c[nH]c3ccccc23)cc1,39*,-6,20,4,x
CC(=O)OC1COC(OC2C(O)C(C)OC(OC3C(OC4CCC5(C)C(CCC6(C)C5CC=C5C7CC(C)(C)CCC7(C(=O)O)CCC56C)C4(C)CO)OCC(O)C3O)C2O)C(O)C1OC(C)=O (stereo not drawn),22,x,105*,101*,-14

# Screens: PubChem, The Scripps Research Institute Molecular Screening Center
